Here are results for 17 molecules from paper PMC3082393 (Journal of medicinal chemistry, 2011).

One data set concerns H460 and T29Kt1 cells. In words: Structure-activity statements from the cell viability assay. On the set-up: species or system human. The settings on record: based on IC50 values of Table 1.
The subject of a further data set is T29 and T29Kt1 cells. The data set is described as follows: Levels of compound 34 in cells after treatment. The settings on record: 10 μM, all time points up to 5 h after treatment, normalized with protein amount. It is filed as cell-based. A digest of the protocol:
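T29 and T29Kt1 cells at 80–90% confluence were given 10 μM test compound and collected by trypsin at time points up to 5 h. After a PBS wash, cells were lysed (M-PER) and homogenised, and supernatant protein was measured by BCA. Supernatant was deproteinised with 2 volumes of acetonitrile, spun at 4°C and concentrated under nitrogen. Drug was quantified by C18 HPLC (acetonitrile/water gradient, 230 nm) against an indole-methanol internal standard, then normalised to protein.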

Data set [1] concerns phosphorylation of the CTD of RNA polymerase II. The settings on record: cited from earlier work.
The test system of the next data set is CDK7. Conditions: ref Our previous study; cited from earlier work.
A further data set relates to CDK9. The settings on record: ref Our previous study; cited from earlier work.
Data set [2] deals with cancer cells that were highly susceptible to oncrasin-1. Conditions: cancer cells highly susceptible to oncrasin-1; cited from earlier work.

On to `O=Cc1cn(CCCOc2ccc(Cl)cc2)c2ccccc12` [Compound 15], for which the “Antitumor activity (structure-activity statement in words)” value in the data set with H460 and T29Kt1 cells was “retained its activity and selectivity”.
Still for that read-out and setting: the value for `CC(C)Cn1cc(C=O)c2ccccc21` [Compound 22] was “complete or partial loss of activity”.
Regarding `OCc1cn(Cc2cccc(Cl)c2)c2ccccc12` [Compound 34, 1-[(3-chlorophenyl)methyl]-1H-indole-3-methanol], in the data set on T29 and T29Kt1 cells, the “Level of compound in T29 cells relative to T29Kt1 cells” value is given as “twice”.
As to `OCc1cn(Cc2ccc(Cl)cc2)c2ccc(F)cc12` [Compound 51, 1-[(4-chlorophenyl)methyl]-5-fluoro-1H-indole-3-methanol], the “Antitumor activity (structure-activity statement in words)” value in the data set on H460 and T29Kt1 cells is reported as “best potency”.
As for `Cc1ccc(Cn2cc(CO)c3cc(F)ccc32)cc1` [Compound 55, 1-[(4-methylphenyl)methyl]-5-fluoro-1H-indole-3-methanol], the “Antitumor activity (structure-activity statement in words)” value in the data set with H460 and T29Kt1 cells is on record as “best potency”.
As for `OCCc1cn(Cc2ccc(Cl)cc2)c2ccccc12` [Compound 56, 2-[1-[(4-chlorophenyl)methyl]-1H-indole-3-]ethanol], in the data set with H460 and T29Kt1 cells, the “Antitumor activity (structure-activity statement in words)” value is on record as “dramatic reduction or complete loss of activity”.
Same read-out and setting: the value for `OCCCc1cn(Cc2ccccc2)c2ccccc12` [Compound 57] was “dramatic reduction or complete loss of activity”; that for `CC(O)c1cn(Cc2ccc(Cl)cc2)c2ccccc12` (stereo not shown) [Compound 58, 1-[1-[(4-chlorophenyl)methyl]-1H-indole-3-] ethanol] was “dramatic reduction or complete loss of activity”; that for `COCc1cn(Cc2ccc(Cl)cc2)c2ccccc12` [Compound 59, 1-[(4-chlorophenyl)methyl]-1H-indole-3-methoxymethane] was “dramatic loss of activity”.
For the molecule `CC(=O)OCc1cn(Cc2ccc(Cl)cc2)c2ccccc12` [Compound 60, 1-[(4-chlorophenyl)methyl]-1H-indole-3-methyl acetate], the “Antitumor activity (structure-activity statement in words)” value in the data set on H460 and T29Kt1 cells is “equipotent to compound 35”.
Still for that read-out and setting: the value for `O=C(O)c1cn(Cc2ccccc2)c2ccccc12` [Compound 62] was “dramatic reduction or complete loss of activity”; that for `O=C(O)c1cn(Cc2ccc(Cl)cc2)c2ccccc12` [Compound 63, 1-[(4-chlorophenyl)methyl]-1H-indole-3-carboxylic acid] was “dramatic reduction or complete loss of activity”.
As to `Cc1cn(Cc2ccc(Cl)cc2)c2ccccc12` [Compound 66, 1-[(4-chlorophenyl)methyl]-1H-indole-3-methane], the “Antitumor activity (structure-activity statement in words)” value with H460 and T29Kt1 cells is given as “dramatic reduction or complete loss of activity”.
On the same count and under the same terms, the value for `Clc1cccc(Cn2cc(Cc3cn(Cc4cccc(Cl)c4)c4ccccc34)c3ccccc32)c1` [Compound 68, bis[1-[(3-chlorophenyl)methyl]-1H-indole-3-]methane] was “complete loss of antitumor activity”; that for `Brc1cccc(Cn2cc(Cc3cn(Cc4cccc(Br)c4)c4ccccc34)c3ccccc32)c1` [Compound 69, bis[1-[(3-bromophenyl)methyl]-1H-indole-3-]methane] was “complete loss of antitumor activity”.
With `O=Cc1cn(Cc2ccc(Cl)cc2)c2ccccc12` [Oncrasin-1, 1-[(4-chlorophenyl)methyl]-1H-indole-3-carboxaldehyde], the “CTD phosphorylation in sensitive cancer cell lines” value in data set [1] is listed as “suppressed phosphorylation”. Also, the “Direct inhibitory effect on CDK7” value with CDK7 was “moderate”. Moreover, the “Direct inhibitory effect on CDK9” value with CDK9 is “moderate”.
As for `OCc1c[nH]c2ccccc12` [indole-3-carbinol], the Antitumor activity result in data set [2] is recorded as “did not have observable antitumor activity”.
